Assay results from different studies.
Compare with care: the assays were run in different laboratories.
Target: Ephrin type-B receptor 2 (EPHB2, Homo sapiens, UniProt P29323)
One construct used (P29323 19-1055): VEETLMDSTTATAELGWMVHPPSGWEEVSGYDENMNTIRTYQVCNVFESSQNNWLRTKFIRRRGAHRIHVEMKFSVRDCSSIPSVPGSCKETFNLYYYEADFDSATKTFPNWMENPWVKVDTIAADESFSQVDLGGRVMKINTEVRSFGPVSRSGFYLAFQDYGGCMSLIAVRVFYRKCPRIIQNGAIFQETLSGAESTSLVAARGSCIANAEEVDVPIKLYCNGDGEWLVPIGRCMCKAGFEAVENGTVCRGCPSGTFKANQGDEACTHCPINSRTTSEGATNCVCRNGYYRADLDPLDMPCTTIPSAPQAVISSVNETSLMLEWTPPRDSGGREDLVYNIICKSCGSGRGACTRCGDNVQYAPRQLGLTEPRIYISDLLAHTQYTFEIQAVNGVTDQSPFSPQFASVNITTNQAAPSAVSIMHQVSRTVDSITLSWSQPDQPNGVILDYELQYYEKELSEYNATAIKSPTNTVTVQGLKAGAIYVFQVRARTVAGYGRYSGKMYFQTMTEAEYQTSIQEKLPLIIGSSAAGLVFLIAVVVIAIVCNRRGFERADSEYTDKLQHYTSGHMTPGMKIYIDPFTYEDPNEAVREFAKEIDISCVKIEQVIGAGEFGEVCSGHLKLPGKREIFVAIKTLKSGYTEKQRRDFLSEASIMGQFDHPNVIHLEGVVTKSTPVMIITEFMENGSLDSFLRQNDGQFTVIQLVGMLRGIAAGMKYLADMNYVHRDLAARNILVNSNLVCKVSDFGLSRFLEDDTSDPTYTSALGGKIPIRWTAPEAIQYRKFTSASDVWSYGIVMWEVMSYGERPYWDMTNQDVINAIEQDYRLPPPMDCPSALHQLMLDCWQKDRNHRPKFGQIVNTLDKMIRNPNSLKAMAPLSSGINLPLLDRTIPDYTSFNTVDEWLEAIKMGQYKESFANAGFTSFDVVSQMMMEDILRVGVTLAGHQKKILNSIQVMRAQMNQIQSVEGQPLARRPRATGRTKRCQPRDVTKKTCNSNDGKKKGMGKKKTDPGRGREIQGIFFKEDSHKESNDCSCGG

SMILES	test	conditions	remaining binding
COc1cnc(Nc2cccc(S(N)(=O)=O)c2)nc1N1CCN(c2ccccc2)CC1	binding, competition with immobilised ligand	1 µM	100%
CN(c1nccc(-c2cnn3ncccc23)n1)C1CC1	binding	1 µM	100%
O=C(c1ccc(Nc2ncc(Cl)c(-c3ccc(Cl)s3)n2)cc1)N1CCC(N2CCCC2)CC1	binding, competition with immobilised ligand	1 µM	88%
COCCOc1nc(-c2ccc(Cl)nc2)nc2c1CN(C(=O)c1ncn3ccccc13)CC2	cell-free assay, competition with immobilised ligand	0.1 µM	79%
O=C(NCCCN1CCOCC1)c1ccc(Nc2ncc(Cl)c(-c3ccc(Cl)s3)n2)cc1	binding, competition with immobilised ligand	1 µM	100%
C[C@@H]1CN(c2cc(-c3n[nH]c4ccc(OC5(C)CC5)cc34)ncn2)C[C@H](C)O1	cell-free assay, competition with immobilised ligand	0.1 µM	90%
c1cncc(-c2cccc(Nc3nccc(NC4CCCCC4)n3)c2)c1	binding, competition with immobilised ligand	10 µM	90%
C[C@H]1CCN(c2nccc(-c3cnn4ncccc34)n2)C1	binding	1 µM	0%
Cc1nc(Cc2cccc(C(F)(F)F)c2)sc1-c1ccc(C(N)=O)nc1	cell-free assay, competition with immobilised ligand	1 µM	86%
O=C(Nc1c[nH]nc1C(=O)NC1CCNCC1)c1cc(F)cc(F)c1	binding, competition with immobilised ligand	1 µM	100%
COc1ccc2c(c1)O[C@@H](c1ccc(OC)c(OC)c1)C[C@H]2NC(=O)C1(c2ccc3c(c2)OC(F)(F)O3)CC1	cell-free assay, competition with immobilised ligand	1 µM	100%
CN(CCCC(F)(F)F)c1nccc(-c2cnn3ncccc23)n1	binding	1 µM	84%
O=C(NC[C@@H]1[C@H]2CN(C(=O)OCc3cc(C(F)(F)F)cc(C(F)(F)F)c3)C[C@@H]12)c1ccc2[nH]nnc2c1	cell-free assay, competition with immobilised ligand	1 µM	100%
c1cnn2ncc(-c3ccnc(N4CCC45COC5)n3)c2c1	binding	1 µM	100%
O=C(c1ccc(Nc2nccc(-c3cc4ccccc4s3)n2)cc1)N1CCC(N2CCCC2)CC1	binding, competition with immobilised ligand	1 µM	100%
N[C@H]1CCN(c2nccc(-c3cnn4ncccc34)n2)C1	binding	1 µM	100%
Nc1ncc2c(n1)-c1c([nH]c3ccc(C#CC4CC4)cc13)CCCC2	binding, competition with immobilised ligand	1 µM	90%
COc1ccnn2ncc(-c3ccnc(N(C)C)n3)c12	binding	1 µM	100%
CO[C@@H](C)c1c(Nc2ccc([C@H](N(C)C(=O)C3CCS(=O)(=O)CC3)C(F)(F)F)cc2)cnc2cc(Cl)nn12	cell-free assay, competition with immobilised ligand	1 µM	76%
